Measurements as given in ChEMBL document CHEMBL1144225, “Synthesis and anticonvulsant activities of N-benzyl (2R)-2-acetamido-3-oxysubstituted propionamide derivatives” (Bioorg Med Chem, 2008).

Key:
[1] = Neurotoxicity in ip dosed albino mouse by rotarod test; assay type: toxicity, organism-based; settings: in vivo
Procedure, shortened: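 Mice dosed intraperitoneally and tested on the rotorod for neurologic toxicity. Dose-effect data taken at the time of peak effect, given in hours.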

Mus musculus [2] = assay: Anticonvulsant activity in ip dosed albino mouse by MES seizure test; assay type: functional
Procedure, shortened: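 Mice dosed intraperitoneally and challenged by maximal electroshock (MES). Dose-effect data taken at the time of peak effect, given in hours.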

Mus musculus [3] = organism: Mus musculus; assay: Protective index, ratio of TD50 for albino mouse by rotarod test to ED50 for albino mouse by MES seizure test; assay type: functional
Procedure, shortened: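 Protective index calculated as TD50/ED50. TD50 is from the mouse rotorod test and ED50 from the MES test, both after intraperitoneal dosing at the time of peak effect.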

SMILES	TD50 [1]	ED50 (Mus musculus [2])	Ratio TD50/ED50 (Mus musculus [3])
CC(=O)N[C@H](COC(C)(C)C)C(=O)NCc1ccccc1	100 mg/kg	30 mg/kg	–
COCCOCCOC[C@@H](NC(C)=O)C(=O)NCc1ccccc1	> 300 mg/kg	> 300 mg/kg	–
CCCC(CCC)C(=O)[O-].[Na+] [VALPROATE SODIUM]	–	270 mg/kg	–
CCOC[C@@H](NC(C)=O)C(=O)NCc1ccccc1	44 mg/kg	7.9 mg/kg	5.6
CCC1(c2ccccc2)C(=O)NC(=O)NC1=O [PHENOBARBITAL]	–	22 mg/kg	–
CC(=O)N[C@H](COc1ccccc1)C(=O)NCc1ccccc1	30 mg/kg	100 mg/kg	–
CC(=O)N[C@H](COC(C)C)C(=O)NCc1ccccc1	77 mg/kg	23 mg/kg	3.3
